Screens deposited in PubChem BioAssay by several laboratories.
Compounds with a hit are over-represented: about 2.5% of the library has one in this group of screens.
B2AR ag: activates human beta-2 adrenergic receptor causing internalization; P07550; Am2.2-beta2AR cells, FAP receptor internalization, flow cytometry; response, % (no concentration beside the values); 0.43% of 340,000 active;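 active = response above a set limit, near 3 SD of response in nonfluorescent compounds, cut at about 42% in these data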
Target sequence (P07550 whole entry, looked up): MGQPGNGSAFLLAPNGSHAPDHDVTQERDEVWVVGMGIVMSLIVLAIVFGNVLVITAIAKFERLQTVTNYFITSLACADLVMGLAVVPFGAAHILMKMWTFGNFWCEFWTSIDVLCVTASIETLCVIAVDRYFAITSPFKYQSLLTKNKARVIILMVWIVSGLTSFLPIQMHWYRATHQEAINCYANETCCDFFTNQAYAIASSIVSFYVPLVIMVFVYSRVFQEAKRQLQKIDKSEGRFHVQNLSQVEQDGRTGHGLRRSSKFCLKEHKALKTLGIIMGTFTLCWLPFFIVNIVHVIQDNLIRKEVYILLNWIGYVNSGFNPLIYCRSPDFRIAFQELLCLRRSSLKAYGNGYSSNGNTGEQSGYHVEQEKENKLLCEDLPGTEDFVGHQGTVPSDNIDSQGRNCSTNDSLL
NadD block: inhibitors of Staphylococcus aureus NadD. inhibition, % at 20 µM. purified NadD enzyme, colorimetric absorbance read-out. AID 602399. 0.78% of 360,000 active; in the data active = inhibition above about 26%
SENP1 FRET inh: SENP1 (human) catalytic domain inhibition | Q9P0U3 | recombinant SENP1 catalytic domain, CyPet-SUMO1-YPet FRET cleavage | inhibition, % at 10 µM | 0.21% of 360,000 active;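 active = inhibition at least 30% at 10 µM, raw YFP signal under a set limit, fluorescence ratio 0.5 to 1.5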
Target sequence (Q9P0U3 419-644 limits assumed): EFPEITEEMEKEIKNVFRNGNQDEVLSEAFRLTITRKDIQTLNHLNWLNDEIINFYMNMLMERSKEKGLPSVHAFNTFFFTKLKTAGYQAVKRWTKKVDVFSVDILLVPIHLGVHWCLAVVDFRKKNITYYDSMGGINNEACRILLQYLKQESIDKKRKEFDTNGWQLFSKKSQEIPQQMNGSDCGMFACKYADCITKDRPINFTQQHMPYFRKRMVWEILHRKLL
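Material – human SENP1 catalytic domain · Input – SENP1 enzyme, 20 pM final · Compound dosing – single concentration of 10 µM compound, 0.5% DMSO final · Timing – enzyme reaction for 50 min at room temperature, dark · Measured by – FRET fluorescence in CFP and YFP emission channels · Control set – no-enzyme wells low, DMSO-plus-enzyme wells high control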
GRK2 inh: human GRK2 inhibition via aptamer displacement | AID 488847 | inhibition of aptamer binding, % at 10 µM | 0.59% of 330,000 active | bead flow cytometry, FAM-aptamer displacement from GRK2 | P25098;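 active = inhibition of aptamer binding above 40%, roughly 3 SD of noise, on plates passing a quality check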;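 note: median bead fluorescence of bound FAM aptamer so fluorescent compounds give negative values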
ABHD5 PLIN5 PPI: ABHD5-PLIN5 protein interaction inhibition; Q00G26+Q8WTS1; Split G. princeps luciferase complementation, luminescence, 4 h; inhibition, % at 4 µM; 0.78% of 360,000 active; AID 602281;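 active = inhibition above the mean inhibition across every tested compound plus 3 SD, cut at about 22% in these data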
NadD inh conf: NadD (S. aureus) inhibition, single concentration confirmation. purified S. aureus NadD, colorimetric enzyme assay. 13% of 2,000 active. shares compounds with NadD block. AID 624309. inhibition, % at 20 µM; in the data active = inhibition mostly above about 42%, no sharp cut-off; inactive = mostly below about 42%
SENP1 inh conf: SENP1 (human) inhibition, single concentration confirmation; inhibition, % at 10 µM; AID 651678; recombinant SENP1, CyPet-SUMO1-YPet FRET cleavage; 34% of 520 active; shares compounds with SENP1 FRET inh; in the data active = inhibition mostly above about 35%, no sharp cut-off; inactive = mostly below about 32%
SENP1 kinetic: SENP1 (human) inhibition, kinetic confirmation | shares compounds with SENP1 FRET inh | recombinant SENP1, CyPet-SUMO1-YPet FRET kinetic cleavage | inhibition, % at 10 µM | 26% of 520 active; in the data active = inhibition mostly above about 32%, no sharp cut-off; inactive = mostly below about 29%
Of the large screens only hits and unclear results are named; the others gave an inactive call (follow-up assays come after a bar, where shown); ! = not confirmed by another sample.

Cc1nn(-c2ccccc2)nc1C(=O)Nc1cccc(C(=O)NC2CC2)c1	none (no result: B2AR ag, GRK2 inh)
COc1ccc(Br)cc1/C=N/NC(=O)c1nc(-c2ccccc2)n2c1CCCCC2	NadD block 39 | NadD inh conf inactive
C=CCn1c(SCC(=O)Nc2cc(C)on2)nnc1-c1ccncc1	none (no result: B2AR ag, GRK2 inh)
O=C(Nc1ccccc1N1CCCCC1)c1ccc(-c2cc(Cl)ccc2Cl)o1	none
CCCCN1C(=N)N([C@@H](CCC)CN2CCC[C@H]2CN2C(N)=NC[C@@H]2Cc2ccccc2)C[C@H]1Cc1ccccc1	none
CCOc1ccccc1NC(=O)c1cc(C(=O)c2cc(OC)ccc2O)coc1=N	SENP1 FRET inh 46 | SENP1 inh conf inactive | SENP1 kinetic inactive
CC(Nc1nc(-c2ccc(Cl)cc2)cs1)c1nc2cc(Cl)c(N3CCCCC3)cc2n1CCOCCO (stereo not drawn)	none
O=C1SC(SCc2ccccc2)=N/C1=C\c1ccco1	none
CCc1sc(C(=O)N2CCN(C(=O)c3ccccc3)CC2)cc1C	none
CCOC(=O)C1=C(COC(=O)c2ccc3ccccc3c2O)NC(=O)NC1C (stereo not drawn)	SENP1 FRET inh 38 | SENP1 inh conf inactive | SENP1 kinetic inactive
O=C(Cn1c(O)c(/C=C2\C=Nc3ccccc32)sc1=O)Nc1ccc2c(c1)OCO2	SENP1 FRET inh 46 | SENP1 inh conf inactive | SENP1 kinetic inactive
O=C(O)c1ccccc1C(=O)Nc1ccccc1NC(=O)c1ccccc1C(=O)O	SENP1 FRET inh 88 | SENP1 inh conf inactive | SENP1 kinetic inactive
C[C@@H]1CN([C@H](C)CO)C(=O)CCCn2cc(nn2)CO[C@H]1CN(C)C(=O)C1CCCCC1	none (no result: B2AR ag, GRK2 inh)
COc1ccc2c(c1)c1nc3ccccc3nc1n2Cc1ccc(OC(C)C)c(OC)c1	SENP1 FRET inh 35 | SENP1 inh conf 47 | SENP1 kinetic 34
CCOC(=O)C1=C(C)N=c2sc(=Cc3cc(Cl)c(OCC(=O)O)c(Cl)c3)c(=O)n2C1c1cccc(OC)c1 (stereo not drawn)	NadD block 34, SENP1 FRET inh 52 (no result: B2AR ag, GRK2 inh) | NadD inh conf 52 | SENP1 inh conf 51 | SENP1 kinetic 35
O=C1CCC(C(=O)Nc2cccc(S(=O)(=O)Nc3ccccc3F)c2)=NN1	none
O=c1[nH]c2cc([N+](=O)[O-])ccc2c2cc(Br)ccc12	NadD block 38, SENP1 FRET inh 33 (no result: B2AR ag, GRK2 inh) | NadD inh conf inactive | SENP1 inh conf inactive | SENP1 kinetic inactive
COCCN(C(=O)COC(=O)CSc1ccccc1)c1c(N)n(Cc2ccccc2)c(=O)[nH]c1=O	none
COc1cc(NC(=O)C(C)N2CCN(C(=O)C3CC3)CC2)cc(OC)c1 (stereo not drawn)	none
COc1ccccc1C#Cc1cnc2c(c1)C(=O)N([C@H](C)CO)C[C@H](C)[C@@H](CN(C)S(=O)(=O)c1cn(C)cn1)O2	none (no result: B2AR ag, GRK2 inh)
COc1ccc2[nH]c(=O)c(CN(Cc3nnnn3Cc3ccco3)C3CCCCC3)cc2c1	none
Cc1cccc(NCc2nc3ccccc3n2Cc2ccccc2)c1	none
O=S(=O)(/N=C(/Nc1ccc(Cl)c(S(=O)(=O)Nc2ccccc2Cl)c1)c1ccc(F)cc1)c1ccccc1	NadD block 41! | NadD inh conf 55
COc1cc(C2C(C#N)=C(N)N(Nc3ccccc3)C3=C2C(=O)CC(C)(C)C3)ccc1OCc1ccccc1 (stereo not drawn)	none
O=C(CSc1nnnn1-c1cccc(F)c1)NC1CC1	none
COc1ccc(NC(=O)c2oc3ccccc3c2C)cn1	none
CCC(=O)Nc1ccc(S(=O)(=O)Nc2nccs2)cc1	none
Cc1ccccc1C(=O)Nc1nc(-c2cccnc2)cs1	NadD block 30 | NadD inh conf inactive
Cc1cc(N2CCN(c3nc(-c4ccc([N+](=O)[O-])cc4)cs3)CC2)c2ccccc2n1	NadD block 28, SENP1 FRET inh 45 | NadD inh conf inactive | SENP1 inh conf inactive | SENP1 kinetic inactive
CC(C)Nc1ccc(C(CC(N)=O)NC(=O)Cc2cccc3ccccc23)cc1[N+](=O)[O-] (stereo not drawn)	SENP1 FRET inh 41 | SENP1 inh conf inactive | SENP1 kinetic inactive
CSc1ncc(CNc2cc([N+](=O)[O-])ccc2C)c(N)n1	SENP1 FRET inh 37 (no result: GRK2 inh) | SENP1 inh conf inactive | SENP1 kinetic inactive
COc1cccc(NC2=C(NCCO)C(=O)c3ccccc3C2=O)c1	none
COc1cc(/C=C2\SC(=Nc3c(C)n(C)n(-c4ccccc4)c3=O)NC2=O)ccc1O	SENP1 FRET inh 42 (no result: GRK2 inh) | SENP1 inh conf 59 | SENP1 kinetic 41
COCc1cc(C)nc(SCC(=O)Nc2ccc(N3CCOCC3)cc2)c1C#N	none
CCN(Cc1ccccc1)C(=O)COC(=O)c1cnc(C)cn1	none
Cc1ccc(-c2csc3nc(-c4ccncc4)[nH]c(=O)c23)cc1	SENP1 FRET inh 43 | SENP1 inh conf 40 | SENP1 kinetic inactive
CCN(CC(=O)NC1CCCC1)S(=O)(=O)c1ccc(Br)cc1	none
COc1ccc(-c2ccc3c(c2)S(=O)(=O)c2cccc(C(=O)NCc4cc(C)oc4C(F)(F)F)c2C3=O)cc1OC	SENP1 FRET inh 59 | SENP1 inh conf 44 | SENP1 kinetic 34
O=C(O)c1ccc(/C=N/NC(=O)c2cc(-c3ccc4c5c(cccc35)CC4)n[nH]2)cc1	NadD block 28 | NadD inh conf inactive
CCC(=O)OCC(=O)[C@@]1(OC(=O)CC)[C@@H](C)C[C@H]2[C@@H]3CCC4=CC(=O)C=C[C@]4(C)[C@@]3(Cl)[C@@H](O)C[C@@]21C	none
COc1ccc(OC)c(-c2c3c([nH]c(=S)c2C#N)CCCC3)c1	none
COc1ccc(CNC(=O)N[C@@H](CC(C)C)C(=O)O)cc1OC	none
COc1cc(C#Cc2c(-c3cncn3C)n(C)c3ccc(-c4ccc(CN5CCOCC5)cc4)cc23)cc(OC)c1	none
COc1cc(OC)c(N(C)S(=O)(=O)c2cccc(C(=O)Nc3nnc(C4CC4)s3)c2)cc1Cl	NadD block 32 | NadD inh conf inactive
Cn1c(=O)c2c(nc(SCC(=O)NCc3ccc4c(c3)OCO4)n2Cc2ccc(F)cc2)n(C)c1=O	none
COc1ccc2c(c1)c1nc3ccccc3nc1n2CCn1c(=O)oc2ccccc21	SENP1 FRET inh 54 | SENP1 inh conf 131 | SENP1 kinetic 83
COc1cc(Cn2c3ccc(NC(=O)CC(C)C(F)(F)F)cc3c(=O)n2C)ccc1F (stereo not drawn)	SENP1 FRET inh 31 (no result: B2AR ag, GRK2 inh) | SENP1 inh conf inactive | SENP1 kinetic inactive
C#CCn1cc(/C=N/NC(=O)COc2cccc3cccnc23)c2ccccc21	none
